Test results reported in ChEMBL document CHEMBL4732112, “Synthesis and in vitro evaluation of novel spiroketopyrazoles as acetyl-CoA carboxylase inhibitors and potential antitumor agents” (Eur J Med Chem, 2021).

How the values were obtained:
Acetyl-CoA carboxylase 1 [1] = molecular target: T1, Acetyl-CoA carboxylase 1 (Homo sapiens, UniProt Q13085); test: Inhibition of recombinant human C-terminal His-tagged ACC1 (1 to 2383 residues) expressed in baculovirus infected Sf9 insect cells at 5 uM preincubated for 15 mins followed by substrate addition and measured after 60 mins by ADP-glo luminescence assay relative to control
Acetyl-CoA carboxylase 1 [2] = molecular target: T1, Acetyl-CoA carboxylase 1; test: Inhibition of recombinant human C-terminal His-tagged ACC1 (1 to 2383 residues) expressed in baculovirus infected Sf9 insect cells at 0.1 uM preincubated for 15 mins followed by substrate addition and measured after 60 mins by ADP-glo luminescence assay relative to control
A549 = test: Antiproliferative activity against human A549 cells assessed as cell growth inhibition after 72 hrs by MTT assay; type: functional, cell-based; conditions: A549, 72 h
How it was run: (§1)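 HepG2, A549 or MDA-MB-231 cells grown in DMEM with 10% FBS and penicillin/streptomycin at 37 °C, 5% CO2. Seeded at 3×10^3 per well, left 24 h, then exposed to a range of concentrations for 72 h. MTT added for 4 h, formazan dissolved in DMSO, absorbance read at 550 nm. Mean ± SD, n=3.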

HepG2 = test: Antiproliferative activity against human HepG2 cells assessed as cell growth inhibition after 72 hrs by MTT assay; type: functional, cell-based; conditions: HepG2, 72 h; how it was run: as §1
MDA-MB-231 = test: Antiproliferative activity against human MDA-MB-231 cells assessed as cell growth inhibition after 72 hrs by MTT assay; type: functional, cell-based; conditions: MDA-MB-231, 72 h; how it was run: as §1
[3] = Cytotoxicity against HUVEC assessed as cell viability at 100 uM after 72 hrs by MTT assay relative to control; type: cell-based; conditions: human, HUVEC cells, read-out: Activity
How it was run: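 HUVEC kept in RPMI 1640 with 10% FBS at 37 °C, 5% CO2. Seeded at 3×10^3 per well and treated at 100 µM for 72 h after 24 h attachment. Viability by MTT with absorbance at 550 nm, as percent of control. Mean ± SD, n=3.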

Acetyl-CoA carboxylase 1 [4] = molecular target: T1, Acetyl-CoA carboxylase 1; test: Inhibition of recombinant human C-terminal His-tagged ACC1 (1 to 2383 residues) expressed in baculovirus infected Sf9 insect cells preincubated for 15 mins followed by substrate addition and measured after 60 mins by ADP-glo luminescence assay
How it was run: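 Recombinant ACC1 in assay buffer preincubated with inhibitor in DMSO for 15 min at room temperature. Reaction started with substrate mixture and run 60 min at room temperature. Stopped with ADP-Glo reagent for 40 min, then detection reagent for 40 min to convert ADP to ATP, read by luminescence. Mean of two independent experiments.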

Row | Structure (SMILES) | inhibition (Acetyl-CoA carboxylase 1 [1]) [%] | inhibition (Acetyl-CoA carboxylase 1 [2]) [%] | IC50 (A549) [µM] | IC50 (HepG2) [µM] | IC50 (MDA-MB-231) [µM] | IC50 (Acetyl-CoA carboxylase 1 [4]) [µM] | viability at 72 h, 100 µM [3] [%]
1 | CC(C)(C)n1cc2c(n1)C(=O)CC1(CCN(C(=O)c3cc(N4CCNCC4)nc4ccccc34)CC1)O2 | 97.6 | 59.6 | > 10 | 8.57 | 4.2 | > 0.02 | 102
2 | CN1CCN(c2cc(C(=O)N3CCC4(CC3)CC(=O)c3nn(C(C)(C)C)cc3O4)c3ccccc3n2)CC1 | 97.4 | 52.8 | > 10 | 9.55 | 8.13 | > 0.02 | 93.5
3 | COc1ccccc1[C@H](Cn1c(=O)n(C(C)(C)C(=O)O)c(=O)c2c(C)c(-c3ncco3)sc21)OC1CCOCC1 [FIRSOCOSTAT] |  |  |  |  |  | 0.00434 | 
4 | CCOc1cc(C(=O)N2CCC3(CC2)CC(=O)c2nn(C(C)(C)C)cc2O3)c2ccccc2n1 | 93.9 | 38.4 | > 10 | > 10 | > 10 | > 0.1 | 96.1
5 | COc1cccc2c1C(=O)c1c(O)c3c(c(O)c1C2=O)C[C@@](O)(C(=O)CO)C[C@@H]3O[C@H]1C[C@H](N)[C@H](O)[C@H](C)O1 [DOXORUBICIN] |  |  | 0.59 | 0.69 |  |  | 14.4
6 | CC(C)Oc1cc(C(=O)N2CCC3(CC2)CC(=O)c2nn(C(C)(C)C)cc2O3)c2ccccc2n1 | 99.4 | 68 | > 10 | 3.15 | > 10 | > 0.02 | 102
7 | COc1cc(C(=O)N2CCC3(CC2)CC(=O)c2nn(C(C)(C)C)cc2O3)c2ccccc2n1 | 93.8 | 36.7 | > 10 | > 10 | > 10 | > 0.1 | 98.6
8 | Cc1cc(C(=O)N2CCC3(CC2)CC(=O)c2nn(C(C)(C)C)cc2O3)c2ccccc2n1 | 93.6 | 55 | > 10 | 9.48 | 4.86 | > 0.02 | 101
9 | CC(C)(C)n1cc2c(n1)C(=O)CC1(CCN(C(=O)c3cc(N4CCOCC4)nc4ccccc34)CC1)O2 | 97.7 | 56.9 | > 10 | 4.57 | 3.18 | > 0.02 | 34.4

Further lines, with some results ahead:

Row | inhibition (Acetyl-CoA carboxylase 1 [1]) [%] | inhibition (Acetyl-CoA carboxylase 1 [2]) [%] | IC50 (A549) [µM] | IC50 (HepG2) [µM] | IC50 (MDA-MB-231) [µM] | IC50 (Acetyl-CoA carboxylase 1 [4]) [µM] | Structure (SMILES) | viability at 72 h, 100 µM [3] [%]
10 | 101 | 82.5 | 3.52 | 1.88 | 5.93 |  | CC(C)(C)n1cc2c(n1)C(=O)CC1(CCN(C(=O)c3ccc4[nH]ncc4c3)CC1)O2 | 101
11 | 101 | 94.1 | 0.97 | 0.63 | 4.96 | 0.00129 | CC(C)(C)n1cc2c(n1)C(=O)CC1(CCN(C(=O)c3cc(-c4ccc(N)cc4)nc4ccccc34)CC1)O2 | 84.8
12 | 102 | 93.2 | 9.3 | 0.82 | > 10 | 0.00567 | CC(C)(C)n1cc2c(n1)C(=O)CC1(CCN(C(=O)c3cc(-c4ccc(Br)cc4)nc4ccccc34)CC1)O2 | 84.1
13 | 94.4 | 43.6 | 2.18 | > 10 | > 10 | > 0.1 | CC(C)(C)n1cc2c(n1)C(=O)CC1(CCN(C(=O)c3cc(-c4ccccc4Cl)nc4ccccc34)CC1)O2 | 103
14 | 101 | 94.8 | 3.74 | 2.78 | > 10 | 0.00318 | COc1ccc(-c2cc(C(=O)N3CCC4(CC3)CC(=O)c3nn(C(C)(C)C)cc3O4)c3ccccc3n2)cc1 | 102
15 | 99.6 | 96.4 | 1.15 | 1.73 | > 10 | 0.00272 | CN(C)c1ccc(-c2cc(C(=O)N3CCC4(CC3)CC(=O)c3nn(C(C)(C)C)cc3O4)c3ccccc3n2)cc1 | 91.3
16 | 101 | 90.5 | 1.94 | 2.11 | > 10 | 0.006 | CC(C)(C)n1cc2c(n1)C(=O)CC1(CCN(C(=O)c3cc(-c4ccccc4)nc4ccccc34)CC1)O2 | 97.3
17 | 104 | 93.2 | 2.33 | 0.63 | > 10 | 0.00609 | CC(C)(C)n1cc2c(n1)C(=O)CC1(CCN(C(=O)c3cc(-c4ccc(Cl)cc4)nc4ccccc34)CC1)O2 | 87.3
18 | 96.7 | 59.1 | 7.17 | 4.72 | 9.22 | > 0.02 | CC(C)(C)n1cc2c(n1)C(=O)CC1(CCN(C(=O)c3cc(Cl)nc4ccccc34)CC1)O2 | 99.3
19 | 103 | 84 | 7.72 | 1.5 | 8.1 | 0.0138 | CC(C)(C)n1cc2c(n1)C(=O)CC1(CCN(C(=O)c3cc(-c4ccccn4)nc4ccccc34)CC1)O2 | 104
20 | 102 | 95.6 | 2.03 | 1.56 | 7.13 | 0.00357 | COc1ccc(-c2cc(C(=O)N3CCC4(CC3)CC(=O)c3nn(C(C)(C)C)cc3O4)c3ccccc3n2)cc1OC | 93.7
21 | 101 | 93.8 | 5.3 | 1.44 | > 10 | 0.00222 | Cc1ccc(-c2cc(C(=O)N3CCC4(CC3)CC(=O)c3nn(C(C)(C)C)cc3O4)c3ccccc3n2)cc1 | 49.6
22 | 100 | 87.3 | 5.77 | 2.93 | > 10 | 0.0094 | CC(C)(C)n1cc2c(n1)C(=O)CC1(CCN(C(=O)c3cc(-c4ccc(F)cc4)nc4ccccc34)CC1)O2 | 98.7
23 | 95.5 | 41.8 | 1.88 | > 10 | > 10 | > 0.1 | Cc1ccccc1-c1cc(C(=O)N2CCC3(CC2)CC(=O)c2nn(C(C)(C)C)cc2O3)c2ccccc2n1 | 38.6
